# Laboratory results reported in PMC3827909 (The Journal of organic chemistry, 2013).
# What was measured:
# [1] = Hydroxyl radical-scavenging assay; format: biochemical; conditions: ED50 <20 μM considered active
# How it was run: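 In vitro scavenging assay run on the solvent partitions of the methanolic root-bark extract (hexanes, CHCl3, EtOAc, n-BuOH) and on pure isolates, with a positive control. ED50 is the concentration that scavenges hydroxyl radicals by 50%.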
# [2] = test system: HT-29 human colon cancer cell line; experiment: Cytotoxicity against HT-29 cell line; format: cell-based; conditions: HT-29, read-out: cytotoxicity IC50 (concentration inhibiting HT-29 cell growth by 50%)
# How it was run: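 Pure isolates were tested against HT-29 human colon cancer cells, with a positive control. IC50 is the concentration that inhibits HT-29 cell growth by 50%, and an IC50 below 10 μM is counted as active.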
# NF-κB p65 = NF-κB p65 (Homo sapiens, UniProt Q04206); experiment: NF-κB p65 inhibition assay; format: cell-based
# Chain of NF-κB p65 (Q04206 whole entry): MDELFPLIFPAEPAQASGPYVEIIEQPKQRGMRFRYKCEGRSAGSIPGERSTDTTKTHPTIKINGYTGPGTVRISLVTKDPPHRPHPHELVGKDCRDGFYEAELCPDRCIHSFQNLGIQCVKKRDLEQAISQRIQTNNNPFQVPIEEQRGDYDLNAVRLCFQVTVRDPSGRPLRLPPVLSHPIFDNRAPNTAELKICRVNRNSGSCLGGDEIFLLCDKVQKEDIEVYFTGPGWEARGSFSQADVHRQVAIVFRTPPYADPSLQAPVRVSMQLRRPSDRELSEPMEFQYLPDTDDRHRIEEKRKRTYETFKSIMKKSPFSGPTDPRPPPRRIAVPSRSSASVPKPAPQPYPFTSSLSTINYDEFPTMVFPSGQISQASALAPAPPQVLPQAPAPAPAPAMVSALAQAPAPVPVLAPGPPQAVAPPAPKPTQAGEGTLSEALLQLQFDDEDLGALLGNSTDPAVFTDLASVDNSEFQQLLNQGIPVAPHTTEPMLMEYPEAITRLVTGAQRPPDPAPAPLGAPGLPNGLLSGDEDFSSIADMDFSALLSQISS
Compound,hydroxy radical-scavenging ED50 (concentration scavenging hydroxyl radical by 50%) [1] [µM],other results
"C=CC(C)(C)c1cc(-c2oc3cc(O)ccc3c2Cc2cc(-c3cc4cc(C(C)(C)C=C)c(O)cc4oc3=O)c(O)cc2O)c(O)cc1O [compound 2, sphenostylisin B]",0.73,
"CC1(C)c2cc(CC(=O)c3ccc(O)cc3O)c(O)cc2OC1CO (stereo not drawn) [compound 9, 2,4-dihydroxy-2′-dihydroxy-5′-(2,4′-epoxy-3-methylbut-1-ol-3-yl)deoxybenzoin]",1.0,
"C=CC(C)(CO)c1cc(CC(=O)c2ccc(O)cc2O)c(O)cc1O (stereo not drawn) [compound 11, 2,4-dihydroxy-2′,4′-dihydroxy-5′-(1-hydroxy-2-methylbut-3-en-2-yl)deoxybenzoin]",0.63,IC50 [2]: > 10 µM; IC50 (NF-κB p65): > 20 µM
"C=CC(C)(C)c1cc(C(=O)c2c(-c3cc(-c4cc5cc(C(C)(C)C=C)c(O)cc5oc4=O)c(O)cc3O)oc3cc(O)ccc23)c(O)cc1O [compound 1, sphenostylisin A]",0.71,NF-κB inhibitory potency relative to compound 3 (NF-κB p65; times more potency than compound 3): 75 times; NF-κB p65 inhibitory potency relative to the positive control rocaglamide (NF-κB p65; times more potent than rocaglamide): > 10 times
"C=CC(C)(CO)c1cc2c(=O)c(-c3ccc(O)cc3O)coc2cc1O (stereo not drawn) [compound 8, 7-hydroxy-6-(1-hydroxy-2-methylbut-3-en-2-yl)-2′,4′-dihydroxyisoflavone]",2.2,IC50 [2]: > 10 µM; IC50 (NF-κB p65): 0.45 µM
"C=CC(C)(O)Cc1cc2cc(-c3ccc(O)cc3O)c(=O)oc2cc1O (stereo not drawn) [compound 6, 7-hydroxy-6-(2-hydroxy-2-methylbut-3-en-1-yl)-2′,4′-dihydroxy-3-phenylcoumarin]",>20,
"C=CC(C)(CO)c1cc2cc(-c3ccc(O)cc3O)c(=O)oc2cc1O (stereo not drawn) [compound 7, 7-hydroxy-6-(1-hydroxy-2-methylbut-3-en-2-yl)-2′,4′-dihydroxy-3-phenylcoumarin]",>20,
"C=CC(C)(C)c1cc2cc(-c3ccc(O)cc3O)c(=O)oc2cc1O [compound 4, 7-hydroxy-6-(2-methylbut-3-en-2-yl)-2′,4′-dihydroxy-3-phenylcoumarin]",2.6,NF-κB p65 inhibitory activity retained relative to compound 1 (NF-κB p65; fraction of the activity of 1): one-tenth
"C=CC(C)(O)Cc1cc(CC(=O)c2ccc(O)cc2O)c(O)cc1O (stereo not drawn) [compound 10, 2,4-dihydroxy-2′,4′-dihydroxy-5′-(2-hydroxy-2-methylbut-3-en-1-yl)deoxybenzoin]",0.60,IC50 [2]: > 10 µM; IC50 (NF-κB p65): > 20 µM
"O=c1c(O)c(-c2ccc(O)c(O)c2)oc2cc(O)cc(O)c12 [quercetin, reference compound]",1.2,
"CC1(C)c2cc3cc(-c4ccc(O)cc4O)c(=O)oc3cc2OC1CO (stereo not drawn) [compound 5, 6-(2,7-epoxy-3-methylbut-1-ol-3-yl)-2′,4′-dihydroxy-3-phenylcoumarin]",18.5,
"C=CC(C)(C)c1cc2c(cc1O)OC[C@H](c1cc(-c3oc4cc(O)ccc4c3C(=O)c3cc(C(C)(C)C=C)c(O)cc3O)c(O)cc1O)C2 [compound 3, sphenostylisin C]",0.94,
